Assay [1] has as its target T1, PaTrmD (Pseudomonas aeruginosa, UniProt Q9HXQ1).
T1 sequence (Q9HXQ1 5-250): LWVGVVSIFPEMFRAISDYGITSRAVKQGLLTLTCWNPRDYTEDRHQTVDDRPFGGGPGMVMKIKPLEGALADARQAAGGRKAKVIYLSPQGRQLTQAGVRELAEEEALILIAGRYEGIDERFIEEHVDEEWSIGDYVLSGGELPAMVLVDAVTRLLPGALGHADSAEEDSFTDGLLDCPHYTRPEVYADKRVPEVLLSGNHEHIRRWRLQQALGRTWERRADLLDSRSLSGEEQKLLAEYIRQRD
The assay can be described thus: TrmD inhibitor assay. The assay is classed as biochemical. The settings on record: for reduction of enzyme inhibitory activity compared with the alkyl chain: ethylene glycol substituents. In a few lines: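 E. coli-expressed PaTrmD (IMAC and size-exclusion purified, 8 nM) was preincubated 15 min at ambient temperature with serially diluted inhibitor (0–500 μM). Reaction buffer was 50 mM Tris-HCl pH 8.0, 80 mM NaCl, 1 mM MgCl2, 0.5 mM DTT and 0.01% Triton X-100, with 2 μM SAM and 0.5 μM in vitro-transcribed tRNALeu(CAG). Reactions ran 45 min at 37 °C. SAH was detected by MTase-Glo luminescence against an SAH standard curve.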

Assay [2] has as its target T1, PaTrmD. The assay can be described thus: Surface plasmon resonance. The assay is classed as binding. To be noted: SPR. (In general: SPR reads the build-up and loss of mass on a sensor chip optically.)
The target in assay [3] is T1, PaTrmD. Description: Thermal stability. The assay is classed as binding.
Assay [4] concerns the target T1, PaTrmD. The settings on record: ref 15 (Hill et al.); cited from earlier work.
A further assay concerns the target T2, SaTrmD (Staphylococcus aureus, UniProt Q2FZ43).
T2 sequence (Q2FZ43 1-245): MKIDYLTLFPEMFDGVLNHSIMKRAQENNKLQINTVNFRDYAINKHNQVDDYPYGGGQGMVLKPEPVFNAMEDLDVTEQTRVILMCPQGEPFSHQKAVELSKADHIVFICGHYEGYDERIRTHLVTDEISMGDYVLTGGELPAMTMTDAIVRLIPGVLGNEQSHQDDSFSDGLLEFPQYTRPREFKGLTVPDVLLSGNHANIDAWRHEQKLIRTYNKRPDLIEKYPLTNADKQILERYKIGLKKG
The settings on record: cited from earlier work.

The test system of a further assay is bacteria. The settings on record: in words; cited from earlier work.
Assay [5] has as its system collection of Gram-positive and Gram-negative bacteria. The assay can be described thus: Single-dose. The assay is classed as cell-based. To be noted: against Gram-positive bacteria and mycobacteria; single dose 100 μM.
Setting [6] is: PaTrmD, O^6-substituted thienopyrimidinones, NA = not active up to 50 μM.

Read-outs that look alike come from different tables or passages of the source. A value given as a limit tells only on which side of the number the result lay.

One may read the IC50 as the concentration at which inhibition is half-maximal. Take “4-(Hexyloxy)-N-(4-((octylamino)methyl)benzyl)thieno[2,3-d]pyrimidine-5-carboxamide [Compound 44]”: at PaTrmD [1] (setting [6]), the IC50 was > 50 µM.

Turning to “4-Methoxy-N-(4-(morpholinomethyl)benzyl)thieno[2,3-d]pyrimidine-5-carboxamide [Compound 45]”, on PaTrmD [1] (setting [6]), the IC50 is > 50 µM.

Turning to `NC1CCN(Cc2ccc(CNC(=O)c3csc4nc[nH]c(=O)c34)cc2)CC1` [AZ51], at PaTrmD [2] (PaTrmD), the “faster on-rate (association rate) compared to SAH” value is given as ~2 fold. The “slower off-rate (dissociation rate) compared to SAH” value at PaTrmD [2] (PaTrmD) is given as ~30 fold. The “Tm higher than thermostabilization conferred by SAH” value on PaTrmD [3] was 17 °C. Moreover, the figures for the half-inhibitory concentration (IC50) at PaTrmD [4] and at SaTrmD were 0.039 µM and 1.2 µM, respectively. Further, the antibacterial activity result in the assay on bacteria is listed as “lacked antibacterial activity”.

Turning to `O=C(NCc1ccc(CN2CCCCC2)cc1)c1csc2nc[nH]c(=O)c12` [Compound 9, 4-Oxo-N-(4-(piperidin-1-ylmethyl)benzyl)-3,4-dihydrothieno[2,3-d]pyrimidine-5-carboxamide], the “reduction of inhibitory activity compared with AZ51” value on PaTrmD [1] (PaTrmD) is 6–16 fold.

For the compound `O=C(NCc1ccc(CN2CCOCC2)cc1)c1csc2nc[nH]c(=O)c12` [Compound 10, N-(4-(Morpholinomethyl)benzyl)-4-oxo-3,4-dihydrothieno[2,3-d]pyrimidine-5-carboxamide], the “reduction of inhibitory activity compared with AZ51” value at PaTrmD [1] (PaTrmD) is reported as 6–16 fold.

For `O=C(NCc1ccc(CNCc2ccccc2)cc1)c1csc2nc[nH]c(=O)c12` [Compound 14, N-(4-((Benzylamino)methyl)benzyl)-4-oxo-3,4-dihydrothieno[2,3-d]pyrimidine-5-carboxamide], the “TrmD inhibitory activity (in words)” value on PaTrmD [1] (PaTrmD) is given as “submicromolar activity”.

Consider `CCCCCCCCNCc1ccc(CNC(=O)c2csc3nc[nH]c(=O)c23)cc1` [Compound 15, N-(4-((Octylamino)methyl)benzyl)-4-oxo-3,4-dihydrothieno[2,3-d]pyrimidine-5-carboxamide], for which the midpoint of inhibition at PaTrmD [1], the IC50, lay at 0.02 ± 0.01 µM. The “increase of IC50 when tRNA concentration was increased” value at PaTrmD [1] (PaTrmD, tRNA competition assay, from 0.02 to 0.26 μM) was found to be 13 fold. On PaTrmD [2], the “higher binding affinity (KD) to PaTrmD compared with AZ51” value was ~50 fold. For the same compound, the “growth inhibitory activity at 100 μM” value in assay [5] was “showed growth inhibitory activity”.

As for `O=C(NCc1ccc(CNC2CCCCC2)cc1)c1csc2nc[nH]c(=O)c12` [Compound 16, N-(4-((Cyclohexylamino)methyl)benzyl)-4-oxo-3,4-dihydrothieno[2,3-d]pyrimidine-5-carboxamide], on PaTrmD [1] (PaTrmD), the “TrmD inhibitory activity (in words)” value is reported as “submicromolar activity”.

With `O=C(NCc1ccc(CNC23CC4CC(CC(C4)C2)C3)cc1)c1csc2nc[nH]c(=O)c12` [Compound 17, N-(4-((((3s,5s,7s)-Adamantan-1-yl)amino)methyl)benzyl)-4-oxo-3,4-dihydrothieno[2,3-d]pyrimidine-5-carboxamide], the “TrmD inhibitory activity (in words)” value at PaTrmD [1] (PaTrmD) was “submicromolar activity”.

Consider `CCCCCCCCN(Cc1ccccc1)Cc1ccc(CNC(=O)c2csc3nc[nH]c(=O)c23)cc1` [Compound 20, N-(4-((Benzyl(octyl)amino)methyl)benzyl)-4-oxo-3,4-dihydrothieno[2,3-d]pyrimidine-5-carboxamide], for which the “TrmD inhibitory activity (in words)” value at PaTrmD [1] (PaTrmD) is on record as “nearly abolished”.

For the compound `CCCCCCCCCCNCc1ccc(CNC(=O)c2csc3nc[nH]c(=O)c23)cc1` [Compound 23, N-(4-((Decylamino)methyl)benzyl)-4-oxo-3,4-dihydrothieno[2,3-d]pyrimidine-5-carboxamide], the “growth inhibitory activity at 100 μM” value in assay [5] is on record as “showed growth inhibitory activity”.

As for `CCCCCCCCCCCCNCc1ccc(CNC(=O)c2csc3nc[nH]c(=O)c23)cc1` [Compound 24, N-(4-((Dodecylamino)methyl)benzyl)-4-oxo-3,4-dihydrothieno[2,3-d]pyrimidine-5-carboxamide], in assay [5], the “growth inhibitory activity at 100 μM” value is recorded as “showed growth inhibitory activity”.

Turning to `O=C(NCc1ccc(CNCCOCCO)cc1)c1csc2nc[nH]c(=O)c12` [Compound 25, N-(4-(((2-(2-Hydroxyethoxy)ethyl)amino)methyl)benzyl)-4-oxo-3,4-dihydrothieno[2,3-d]pyrimidine-5-carboxamide], the “reduction of enzyme inhibitory activity compared with the alkyl chain” value at PaTrmD [1] (PaTrmD) was 4–8 fold.

On to `CCOCCOCCNCc1ccc(CNC(=O)c2csc3nc[nH]c(=O)c23)cc1` [Compound 26, N-(4-(((2-(2-Ethoxyethoxy)ethyl)amino)methyl)benzyl)-4-oxo-3,4-dihydrothieno[2,3-d]pyrimidine-5-carboxamide], for which, at PaTrmD [1] (PaTrmD), the “reduction of enzyme inhibitory activity compared with the alkyl chain” value is listed as 4–8 fold.

As for “N-(4-((Benzylamino)methyl)benzyl)-4-methoxythieno[2,3-d]pyrimidine-5-carboxamide [Compound 39]”, the IC50 against PaTrmD [1] (setting [6]) is > 50 µM.

In the case of “N-(4-((Benzylamino)methyl)benzyl)-4-propoxythieno[2,3-d]pyrimidine-5-carboxamide [Compound 40]”, the IC50 on PaTrmD [1] (setting [6]) is > 50 µM.

As to “N-(4-((Octylamino)methyl)benzyl)-4-propoxythieno[2,3-d]pyrimidine-5-carboxamide [Compound 43]”, the half-inhibitory concentration (IC50) against PaTrmD [1] (setting [6]) is > 50 µM.

On to “N-(4-(Morpholinomethyl)benzyl)-4-propoxythieno[2,3-d]pyrimidine-5-carboxamide [Compound 46]”, for which the IC50 against PaTrmD [1] (setting [6]) is > 50 µM.

These data come from paper PMC6748665 (Journal of Medicinal Chemistry, 2019).
